Experiment [1] relates to Mycobacterium tuberculosis. As to the kind of experiment: Antimicrobial activity against Mycobacterium tuberculosis deltacydKO mutant under GAST/Fe medium assessed as growth inhibition after 14 days by alamar blue assay. In kind it is functional. Summed up: (§1)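 Broth microdilution in GAST/Fe medium against fully virulent Mtb H37RvMa or its derived strains (cytochrome bd oxidase deletion ΔcydKO; qcrB Ala317Thr point mutant). Plates were incubated 14 days, growth was read by Alamar Blue, and MIC90 was taken as the potency value.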
For orientation: The colour change of resazurin is a common sign of viable cells or microbes.

Experiment [2] relates to Mycobacterium tuberculosis. As to the kind of experiment: Antimicrobial activity against Mycobacterium tuberculosis deltacydKO/A317T mutant under GAST/Fe medium assessed as growth inhibition after 14 days by alamar blue assay. In kind it is functional. The gist of the method: as §1

One may read the MIC90 as an inhibitory concentration at the 90% level, which refers to growth in some studies and to a panel of isolates in others.

Converted amounts (≈) assume the structure as drawn.

Regarding `Cc1noc(-c2nc(C)c3c(c2N)C(=O)N(Cc2cccc(OC(F)(F)F)c2)C3=O)n1`, the results for the MIC90 in experiment [1] and in experiment [2] were below 0.019 µM and above 10 µM, respectively.

For `CCOC(=O)c1nc(C)c2c(c1N)C(=O)N(Cc1ccccc1)C2O` (configuration not stated), the MIC90 is 0.019 µM (≈ 0.00649 µg/mL) in experiment [1] and above 10 µM in experiment [2].

`COc1cccc(CN2C(=O)c3c(C)nc(-c4nc(C)no4)c(N)c3C2=O)c1`: the MIC90 in experiment [1] is 0.039 µM (≈ 0.0148 µg/mL); in experiment [2], above 10 µM.

In the case of `Cc1nc(C(=O)OC2CC2)c(N)c2c1C(=O)N(Cc1ccccc1)C2=O`, the figures for the MIC90 in experiment [1] and in experiment [2] were 0.039 µM (≈ 0.0137 µg/mL) and above 10 µM, respectively.

With `Cc1noc(-c2nc(C)c3c(c2N)C(=O)N(Cc2cccc(Cl)c2)C3=O)n1`, the values for the MIC90 in experiment [1] and in experiment [2] were below 0.019 µM and above 10 µM, respectively.

As for `CCOC(=O)c1nc(C)c2c(c1N)C(=O)N(Cc1ccccc1)C2=O`, the MIC90 in experiment [1] is 0.019 µM (≈ 0.00645 µg/mL); in experiment [2], above 10 µM.

Values taken from ChEMBL document CHEMBL3734652, “Pyrrolo[3,4-c]pyridine-1,3(2H)-diones: A Novel Antimycobacterial Class Targeting Mycobacterial Respiration” (J Med Chem, 2015).
